Source: ChEMBL document CHEMBL1667800, “Synthesis, DNA/RNA affinity and antitumour activity of new aromatic diamidines linked by 3,4-ethylenedioxythiophene” (Eur J Med Chem, 2011)
The source made the active and inactive calls. The calls are words filed in the database; no cut-off is given here.

Tests used:
HeLa [1] = experiment: Cytotoxicity against human HeLa cells after 72 hrs by MTT assay; assay type: functional
Outline: (§1)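 Cells were seeded at 2 × 10^4 cells/mL and attached overnight at 37 °C, 5% CO2. They were then exposed for 72 h to compounds from aqueous stocks (working solutions 10^-3–10^-6 mol dm^-3). MTT was added for 4 h at 37 °C, formazan dissolved in DMSO, and absorbance read at 570 nm. GI50 is the mean ± SD of three independent experiments run in triplicate.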

Nucleic Acid [2] = experiment: Binding affinity to polu A-poly U assessed as melting temperature at compound over DNA molar ratio of 0.3 at pH 7 by thermal denaturation assay; assay type: nucleic-acid assay
Outline: (§2)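 Thermal melting of ds-polynucleotide (ct-DNA or poly A-poly U) alone and with compound at the given r, Na-cacodylate pH 7.0, I = 0.05 mol dm^-3. Absorbance at 260 nm was followed versus temperature, with compound absorbance subtracted and the curve normalized. Tm was taken from the first-derivative maximum or by tangent. ΔTm = Tm(complex) − Tm(free nucleic acid).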

MIA PaCa-2 = experiment: Cytotoxicity against human MIAPaCa2 cells after 72 hrs by MTT assay; assay type: functional; conditions: MIA PaCa-2, 72 h; outline: as §1
Calf thymus DNA [3] = experiment: Binding affinity to calf thymus DNA assessed as melting temperature at compound over DNA molar ratio of 0.2 at pH 7 by thermal denaturation assay; assay type: nucleic-acid assay; conditions: Bos taurus; outline: as §2
Calf thymus DNA [4] = experiment: Binding affinity to calf thymus DNA minor groove assessed as DNA CD band at compound over DNA molar ratio of < 0.2 by circular dichroism titration; assay type: nucleic-acid assay; conditions: Bos taurus
Outline: (§3)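 CD titration of polynucleotide (2.0 × 10^-5 mol dm^-3, as phosphate) with added compound over a range of r = [compound]/[polynucleotide]. Na-cacodylate buffer, pH 7.0, I = 0.05 mol dm^-3, 1 cm quartz cuvette. ct-DNA was sonicated and filtered before use. Changes in the polynucleotide CD band and induced CD bands were followed.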

AGS = experiment: Cytotoxicity against human AGS cells after 72 hrs by MTT assay; assay type: functional; outline: as §1
MCF7 = experiment: Cytotoxicity against human MCF7 cells after 72 hrs by MTT assay; assay type: functional; conditions: MCF7, 72 h; outline: as §1
[5] = Cytotoxicity against MDCK cells after 72 hrs by MTT assay; assay type: cell-based, Canis lupus familiaris; conditions: dog; outline: as §1
Calf thymus DNA [6] = experiment: Binding affinity to calf thymus DNA assessed as batochromic effect at compound over DNA molar ratio of 0.2 by fluorimetric titration; assay type: nucleic-acid assay; conditions: Bos taurus
Outline: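 Fluorimetric titration of compound (about 1.0 × 10^-6 mol dm^-3) with ct-DNA. Excitation above 360 nm to avoid inner-filter effects. Na-cacodylate buffer, pH 7.0, I = 0.05 mol dm^-3. Emission at the maximum was plotted against c(ct-DNA). Ks and n were obtained by non-linear Scatchard fitting.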

Caco-2 = experiment: Cytotoxicity against human Caco2 cells after 72 hrs by MTT assay; assay type: functional; conditions: Caco-2, 72 h; outline: as §1
Calf thymus DNA [7] = experiment: Binding affinity to calf thymus DNA assessed as hyperchromic effect at compound over DNA molar ratio of 0.2 by UV-Vis spectra; assay type: nucleic-acid assay; conditions: Bos taurus; in the assay text read “hypochromic effect” for “hyperchromic effect”
Outline: (§4)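 UV-Vis titration of compound (c = 1.97 × 10^-5 mol dm^-3 in the shown example) with ct-DNA. Na-cacodylate buffer, pH 7.0, I = 0.05 mol dm^-3, 1 cm quartz cuvette. Absorbance at the maximum was tracked against c(ct-DNA). Ks and n were obtained by non-linear least-squares Scatchard fitting.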

Calf thymus DNA [8] = experiment: Binding affinity to calf thymus DNA assessed as melting temperature at compound over DNA molar ratio of 0.3 at pH 7 by thermal denaturation assay; assay type: nucleic-acid assay; conditions: Bos taurus; outline: as §2
Calf thymus DNA [9] = experiment: Binding affinity to calf thymus DNA assessed as DNA CD band at compound over DNA molar ratio of > 0.3 by circular dichroism titration; assay type: nucleic-acid assay; conditions: Bos taurus; outline: as §3
Calf thymus DNA [10] = experiment: Binding affinity to calf thymus DNA assessed as melting temperature at compound over DNA molar ratio of 0.1 at pH 7 by thermal denaturation assay; assay type: nucleic-acid assay; conditions: Bos taurus; outline: as §2
NCI-H358 = experiment: Cytotoxicity against human NCI-H358 cells after 72 hrs by MTT assay; assay type: functional; conditions: NCI-H358, 72 h; outline: as §1
Calf thymus DNA [11] = experiment: Binding affinity to calf thymus DNA assessed as batochromic effect at compound over DNA molar ratio of 0.2 by UV-Vis spectra; assay type: nucleic-acid assay; conditions: Bos taurus; outline: as §4
HEp-2 = experiment: Cytotoxicity against human Hep2 cells after 72 hrs by MTT assay; assay type: functional; conditions: HEp-2, 72 h; outline: as §1
Nucleic Acid [12] = experiment: Binding affinity to ds-RNA assessed as RNA CD band at compound over RNA molar ratio of < 0.2 by circular dichroism titration; assay type: nucleic-acid assay; outline: as §3
HeLa [13] = experiment: Induction of cell cycle arrest in human HeLa assessed as accumulation at G0/G1-phase at 1x10'-6 M after 48 hrs by FACS analysis (RVb = 61.2+/-2.3%); assay type: functional
Calf thymus DNA [14] = experiment: Binding affinity to calf thymus DNA assessed as DNA CD band at compound over DNA molar ratio of > 0.2 by circular dichroism titration; assay type: nucleic-acid assay; conditions: Bos taurus; outline: as §3
HeLa [15] = experiment: Induction of cell cycle arrest in human HeLa assessed as accumulation at S-phase at 5x10'-6 M after 48 hrs by FACS analysis (RVb = 30.4+/-3.7%); assay type: functional
HeLa [16] = experiment: Induction of cell cycle arrest in human HeLa assessed as accumulation at G2/M-phase at 5x10'-6 M after 72 hrs by FACS analysis (RVb = 7.8+/-3.1%); assay type: functional
HeLa [17] = experiment: Induction of cell cycle arrest in human HeLa assessed as accumulation at S-phase at 1x10'-6 M after 72 hrs by FACS analysis (RVb = 28.8+/-3.2%); assay type: functional
HeLa [18] = experiment: Induction of cell cycle arrest in human HeLa assessed as accumulation at S-phase at 1x10'-6 M after 24 hrs by FACS analysis (RVb = 27.7+/-4.2%); assay type: functional
HeLa [19] = experiment: Induction of cell cycle arrest in human HeLa assessed as accumulation at S-phase at 1x10'-6 M after 48 hrs by FACS analysis (RVb = 30.4+/-3.7%); assay type: functional
HeLa [20] = experiment: Induction of cell cycle arrest in human HeLa assessed as accumulation at G2/M-phase at 5x10'-6 M after 48 hrs by FACS analysis (RVb = 8.4+/-3.9%); assay type: functional
HeLa [21] = experiment: Induction of cell cycle arrest in human HeLa assessed as accumulation at S-phase at 5x10'-6 M after 72 hrs by FACS analysis (RVb = 28.8+/-3.2%); assay type: functional
HeLa [22] = experiment: Induction of cell cycle arrest in human HeLa assessed as accumulation at G0/G1-phase at 5x10'-6 M after 24 hrs by FACS analysis (RVb = 62.2+/-4.4%); assay type: functional
HeLa [23] = experiment: Induction of cell cycle arrest in human HeLa assessed as accumulation at G0/G1-phase at 1x10'-6 M after 24 hrs by FACS analysis (RVb = 62.2+/-4.4%); assay type: functional
HeLa [24] = experiment: Induction of cell cycle arrest in human HeLa assessed as accumulation at G2/M-phase at 1x10'-6 M after 48 hrs by FACS analysis (RVb = 8.4+/-3.9%); assay type: functional
HeLa [25] = experiment: Induction of cell cycle arrest in human HeLa assessed as accumulation at G0/G1-phase at 1x10'-6 M after 72 hrs by FACS analysis (RVb = 63.4+/-3.2%); assay type: functional
HeLa [26] = experiment: Induction of cell cycle arrest in human HeLa assessed as accumulation at G0/G1-phase at 5x10'-6 M after 72 hrs by FACS analysis (RVb = 63.4+/-3.2%); assay type: functional
Calf thymus DNA [27] = experiment: Binding affinity to calf thymus DNA assessed as hyperchromic effect at compound over DNA molar ratio of 0.5 by UV-Vis spectra; assay type: nucleic-acid assay; conditions: Bos taurus; in the assay text read “hypochromic effect” for “hyperchromic effect”; outline: as §4
HeLa [28] = experiment: Induction of cell cycle arrest in human HeLa assessed as accumulation at G2/M-phase at 1x10'-6 M after 24 hrs by FACS analysis (RVb = 10.1+/-3.4%); assay type: functional
HeLa [29] = experiment: Induction of cell cycle arrest in human HeLa assessed as accumulation at S-phase at 5x10'-6 M after 24 hrs by FACS analysis (RVb = 27.7+/-4.2%); assay type: functional
HeLa [30] = experiment: Induction of cell cycle arrest in human HeLa assessed as accumulation at G2/M-phase at 5x10'-6 M after 24 hrs by FACS analysis (RVb = 10.1+/-3.4%); assay type: functional
HeLa [31] = experiment: Induction of cell cycle arrest in human HeLa assessed as accumulation at G2/M-phase at 1x10'-6 M after 72 hrs by FACS analysis (RVb = 7.8+/-3.1%); assay type: functional
HeLa [32] = experiment: Induction of cell cycle arrest in human HeLa assessed as accumulation at G0/G1-phase at 5x10'-6 M after 48 hrs by FACS analysis (RVb = 61.2+/-2.3%); assay type: functional

| Structure (SMILES) | GI50 (HeLa [1]) [µM] | ΔTm (Nucleic Acid [2]) [°C] | GI50 (MIA PaCa-2) [µM] | ΔTm (Calf thymus DNA [3]) [°C] | Activity (Calf thymus DNA [4]) | GI50 (AGS) [µM] | GI50 (MCF7) [µM] | GI50 at 72 h [5] [µM] | Activity (Calf thymus DNA [6]) | GI50 (Caco-2) [µM] | Activity (Calf thymus DNA [7]) | ΔTm (Calf thymus DNA [8]) [°C] | Activity (Calf thymus DNA [9]) | ΔTm (Calf thymus DNA [10]) [°C] | GI50 (NCI-H358) [µM] | Activity (Calf thymus DNA [11]) | GI50 (HEp-2) [µM] | Activity (Nucleic Acid [12]) | also measured |
| --- | --- | --- | --- | --- | --- | --- | --- | --- | --- | --- | --- | --- | --- | --- | --- | --- | --- | --- | --- |
| CC(C)CNC(=N)c1ccc(-c2sc(-c3ccc(C(=N)NCC(C)C)cc3)c3c2OCCO3)cc1 | 18.8 | 5.2 | 4.9 | 9 | Active | 59.3 | 7.3 | 59.7 | Active | 42.8 | Active | 15 | Active | 9 | 73.3 | Active | 9.9 | inactive | – |
| N=C(NC1CCCC1)c1ccc(-c2sc(-c3ccc(C(=N)NC4CCCC4)cc3)c3c2OCCO3)cc1 | 26.7 | 1.4 | 10.9 | 15.2 | Active | 45 | 7.8 | 50 | Active | 41 | Active | > 16 | Active | 12.3 | 62.2 | Active | 61.3 | inactive | – |
| Cl.Cl.c1cc(-c2sc(-c3ccc(C4=NCCN4)cc3)c3c2OCCO3)ccc1C1=NCCN1 | 1.5 | 17 | 9 | 14.3 | Active | 4.3 | 2.7 | 17 | Active | 3.1 | – | > 16 | – | 10.8 | 4.1 | Active | 3 | – | Activity (HeLa [13]): 59.6%; Activity (Calf thymus DNA [14]): Active; Activity (HeLa [15]): 37.3%; Activity (HeLa [16]): 21.1%; Activity (HeLa [17]): 25.9%; Activity (HeLa [18]): 30.2%; Activity (HeLa [19]): 33.1%; Activity (HeLa [20]): 18.5%; Activity (HeLa [21]): 32.5%; Activity (HeLa [22]): 53.3%; Activity (HeLa [23]): 55.4%; Activity (HeLa [24]): 7.3%; Activity (HeLa [25]): 62.2%; Activity (HeLa [26]): 46.4%; Activity (Calf thymus DNA [27]): Active; Activity (HeLa [28]): 14.4%; Activity (HeLa [29]): 29.1%; Activity (HeLa [30]): 17.6%; Activity (HeLa [31]): 11.9%; Activity (HeLa [32]): 44.2% |
